Results as given in ChEMBL document CHEMBL5653631, “A Potent and Selective ULK1 Inhibitor Suppresses Autophagy and Sensitizes Cancer Cells to Nutrient Stress” (iScience, 2018).

Assays:
[1] = target: T1, Serine/threonine-protein kinase TAO3 (Homo sapiens) (UniProt Q9H2K8); test: Inhibition of human recombinant TAO3 at 40 nM related to control ULK1
T1 sequence (whole entry): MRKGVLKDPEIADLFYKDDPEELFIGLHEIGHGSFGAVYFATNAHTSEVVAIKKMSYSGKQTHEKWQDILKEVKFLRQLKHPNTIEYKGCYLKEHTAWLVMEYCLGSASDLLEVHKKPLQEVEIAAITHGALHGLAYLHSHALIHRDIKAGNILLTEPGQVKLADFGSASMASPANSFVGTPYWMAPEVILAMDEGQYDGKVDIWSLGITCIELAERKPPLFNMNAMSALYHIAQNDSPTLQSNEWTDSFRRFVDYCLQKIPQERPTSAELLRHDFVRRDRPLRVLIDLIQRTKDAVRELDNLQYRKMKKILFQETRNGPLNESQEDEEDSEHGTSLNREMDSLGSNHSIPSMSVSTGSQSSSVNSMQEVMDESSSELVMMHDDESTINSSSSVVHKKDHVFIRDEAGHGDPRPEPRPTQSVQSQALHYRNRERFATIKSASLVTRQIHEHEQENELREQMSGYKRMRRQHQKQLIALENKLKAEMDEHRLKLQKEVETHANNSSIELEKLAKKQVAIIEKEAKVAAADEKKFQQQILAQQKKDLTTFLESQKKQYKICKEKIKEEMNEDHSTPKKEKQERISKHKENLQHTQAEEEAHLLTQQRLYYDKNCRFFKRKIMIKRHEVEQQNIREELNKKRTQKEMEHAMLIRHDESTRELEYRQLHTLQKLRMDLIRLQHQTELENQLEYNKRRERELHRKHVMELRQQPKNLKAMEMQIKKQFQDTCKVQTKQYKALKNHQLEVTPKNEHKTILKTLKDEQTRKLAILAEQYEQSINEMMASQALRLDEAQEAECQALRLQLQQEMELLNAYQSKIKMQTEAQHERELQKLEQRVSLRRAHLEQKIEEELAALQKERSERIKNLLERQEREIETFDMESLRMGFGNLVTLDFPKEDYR

[2] = target: Mitogen-activated protein kinase 9 (Homo sapiens) (UniProt P45984); test: Inhibition of human recombinant JNK2 at 40 nM related to control ULK1
Chain of Mitogen-activated protein kinase 9 (Homo sapiens) (P45984 whole entry, looked up): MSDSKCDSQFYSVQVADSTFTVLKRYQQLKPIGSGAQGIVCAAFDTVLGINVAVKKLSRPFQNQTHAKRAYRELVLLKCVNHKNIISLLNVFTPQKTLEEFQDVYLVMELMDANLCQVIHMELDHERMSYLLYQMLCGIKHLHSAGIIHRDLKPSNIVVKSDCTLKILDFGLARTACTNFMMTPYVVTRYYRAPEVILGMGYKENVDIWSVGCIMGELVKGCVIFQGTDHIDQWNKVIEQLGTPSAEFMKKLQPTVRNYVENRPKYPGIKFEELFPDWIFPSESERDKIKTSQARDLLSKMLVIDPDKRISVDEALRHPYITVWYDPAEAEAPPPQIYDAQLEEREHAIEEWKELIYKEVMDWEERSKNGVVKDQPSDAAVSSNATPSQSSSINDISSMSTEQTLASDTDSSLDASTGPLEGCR

[3] = target: ALK tyrosine kinase receptor (Homo sapiens) (UniProt Q9UM73); test: Inhibition of human recombinant ALK at 40 nM in presence of ATP by radiometric assay relative to control
Chain of ALK tyrosine kinase receptor (Homo sapiens) (Q9UM73 19-1620 limits assumed): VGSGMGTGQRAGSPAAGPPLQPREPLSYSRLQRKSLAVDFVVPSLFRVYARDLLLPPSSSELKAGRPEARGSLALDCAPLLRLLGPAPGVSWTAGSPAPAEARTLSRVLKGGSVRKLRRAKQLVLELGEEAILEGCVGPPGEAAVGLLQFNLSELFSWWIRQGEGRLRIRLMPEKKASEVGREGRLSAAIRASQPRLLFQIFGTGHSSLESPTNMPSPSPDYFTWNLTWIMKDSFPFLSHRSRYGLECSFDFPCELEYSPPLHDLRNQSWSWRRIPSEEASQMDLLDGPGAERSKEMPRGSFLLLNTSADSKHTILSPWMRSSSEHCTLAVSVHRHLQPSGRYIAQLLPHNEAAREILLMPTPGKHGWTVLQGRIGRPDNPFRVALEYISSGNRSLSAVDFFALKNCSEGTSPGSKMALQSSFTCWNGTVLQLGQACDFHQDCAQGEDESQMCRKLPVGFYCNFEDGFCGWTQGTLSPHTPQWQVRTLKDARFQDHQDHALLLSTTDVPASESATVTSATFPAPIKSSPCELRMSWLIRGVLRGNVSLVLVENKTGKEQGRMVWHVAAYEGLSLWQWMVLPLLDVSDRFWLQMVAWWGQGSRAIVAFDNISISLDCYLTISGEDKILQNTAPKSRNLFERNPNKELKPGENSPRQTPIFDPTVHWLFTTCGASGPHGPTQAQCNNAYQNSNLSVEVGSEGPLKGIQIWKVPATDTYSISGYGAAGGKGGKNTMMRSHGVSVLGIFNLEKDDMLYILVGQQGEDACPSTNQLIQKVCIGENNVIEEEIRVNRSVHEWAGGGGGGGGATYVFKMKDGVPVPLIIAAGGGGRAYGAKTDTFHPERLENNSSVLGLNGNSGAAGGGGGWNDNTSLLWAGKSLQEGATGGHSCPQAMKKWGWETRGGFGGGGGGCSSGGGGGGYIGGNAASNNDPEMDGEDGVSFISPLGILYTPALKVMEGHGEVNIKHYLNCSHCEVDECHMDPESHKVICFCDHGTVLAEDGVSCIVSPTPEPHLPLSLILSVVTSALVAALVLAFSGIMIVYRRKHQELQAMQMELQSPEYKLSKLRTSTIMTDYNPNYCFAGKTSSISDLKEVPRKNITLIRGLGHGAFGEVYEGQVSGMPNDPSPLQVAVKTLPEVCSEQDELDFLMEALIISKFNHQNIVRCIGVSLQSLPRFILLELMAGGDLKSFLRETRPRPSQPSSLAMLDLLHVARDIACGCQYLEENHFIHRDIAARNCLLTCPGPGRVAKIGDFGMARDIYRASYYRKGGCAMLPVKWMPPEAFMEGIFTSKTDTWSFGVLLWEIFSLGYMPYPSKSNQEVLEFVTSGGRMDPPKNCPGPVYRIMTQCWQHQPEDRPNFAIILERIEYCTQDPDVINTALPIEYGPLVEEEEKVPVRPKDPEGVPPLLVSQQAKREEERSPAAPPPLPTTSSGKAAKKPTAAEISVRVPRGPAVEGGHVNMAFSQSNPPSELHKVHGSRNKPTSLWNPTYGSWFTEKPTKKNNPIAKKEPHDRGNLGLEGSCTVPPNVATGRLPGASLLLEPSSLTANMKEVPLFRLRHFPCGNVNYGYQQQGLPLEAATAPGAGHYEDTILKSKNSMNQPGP
How it was run: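 Panel of 327 recombinant human kinases in radiometric activity assays, each screened in duplicate at a single inhibitor concentration; percent activity remaining relative to vehicle control, percent inhibition taken as 100 minus activity remaining.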

[4] = target: Serine/threonine-protein kinase MARK2 (Homo sapiens) (UniProt Q7KZI7); test: Inhibition of human recombinant MARK2 at 40 nM in presence of ATP by radiometric assay relative to control
Chain of Serine/threonine-protein kinase MARK2 (Homo sapiens) (Q7KZI7 whole entry): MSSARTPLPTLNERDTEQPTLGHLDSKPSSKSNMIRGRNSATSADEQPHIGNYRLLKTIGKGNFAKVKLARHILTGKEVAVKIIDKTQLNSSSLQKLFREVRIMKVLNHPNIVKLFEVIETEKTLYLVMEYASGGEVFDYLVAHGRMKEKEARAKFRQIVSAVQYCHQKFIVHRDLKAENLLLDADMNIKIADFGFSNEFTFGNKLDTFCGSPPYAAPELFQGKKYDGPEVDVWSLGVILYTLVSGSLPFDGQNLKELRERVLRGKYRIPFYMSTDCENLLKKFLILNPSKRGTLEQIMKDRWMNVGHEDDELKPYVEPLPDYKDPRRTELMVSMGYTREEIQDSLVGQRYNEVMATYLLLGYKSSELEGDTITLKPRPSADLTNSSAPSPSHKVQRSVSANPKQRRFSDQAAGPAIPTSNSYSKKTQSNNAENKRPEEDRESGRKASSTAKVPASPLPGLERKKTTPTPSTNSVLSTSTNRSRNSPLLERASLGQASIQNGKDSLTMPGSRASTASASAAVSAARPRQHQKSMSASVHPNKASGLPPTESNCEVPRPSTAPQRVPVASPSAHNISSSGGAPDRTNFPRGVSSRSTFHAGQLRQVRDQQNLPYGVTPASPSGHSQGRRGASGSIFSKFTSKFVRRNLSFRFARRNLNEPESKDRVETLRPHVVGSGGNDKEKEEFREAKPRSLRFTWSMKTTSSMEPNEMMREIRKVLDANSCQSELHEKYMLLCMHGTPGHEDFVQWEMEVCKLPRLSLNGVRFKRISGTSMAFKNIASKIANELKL

[5] = target: T2, Activin receptor type-1B (Homo sapiens) (UniProt P36896); test: Inhibition of human recombinant ALK4 at 40 nM in presence of ATP by radiometric assay relative to control
T2 sequence (whole entry): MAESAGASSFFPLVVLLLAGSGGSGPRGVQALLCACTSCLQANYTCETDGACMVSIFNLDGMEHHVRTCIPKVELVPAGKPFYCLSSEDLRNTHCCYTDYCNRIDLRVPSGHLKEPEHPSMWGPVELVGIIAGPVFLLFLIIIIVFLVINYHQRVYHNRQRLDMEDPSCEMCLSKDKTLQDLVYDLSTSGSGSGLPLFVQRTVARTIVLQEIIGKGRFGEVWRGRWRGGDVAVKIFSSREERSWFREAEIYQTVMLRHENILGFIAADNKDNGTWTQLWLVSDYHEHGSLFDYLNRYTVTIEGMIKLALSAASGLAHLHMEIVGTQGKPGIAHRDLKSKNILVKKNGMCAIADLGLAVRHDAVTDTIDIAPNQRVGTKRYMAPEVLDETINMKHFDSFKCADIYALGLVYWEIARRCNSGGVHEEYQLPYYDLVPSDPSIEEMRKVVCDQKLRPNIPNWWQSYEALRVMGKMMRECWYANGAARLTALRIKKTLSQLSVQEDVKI
How it was run: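 Panel of 327 recombinant human kinases, each assayed in vitro by radiometric activity assay in duplicate at a single inhibitor concentration per compound, chosen with reference to its ULK1 inhibition. Activity remaining was expressed as percent of vehicle control, and percent inhibition was calculated as 100 minus percent activity remaining.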

[6] = target: T3, Mitogen-activated protein kinase 12 (Homo sapiens) (UniProt P53778); test: Inhibition of human recombinant p38gamma at 15 nM in presence of ATP by radiometric assay relative to control
T3 sequence (whole entry): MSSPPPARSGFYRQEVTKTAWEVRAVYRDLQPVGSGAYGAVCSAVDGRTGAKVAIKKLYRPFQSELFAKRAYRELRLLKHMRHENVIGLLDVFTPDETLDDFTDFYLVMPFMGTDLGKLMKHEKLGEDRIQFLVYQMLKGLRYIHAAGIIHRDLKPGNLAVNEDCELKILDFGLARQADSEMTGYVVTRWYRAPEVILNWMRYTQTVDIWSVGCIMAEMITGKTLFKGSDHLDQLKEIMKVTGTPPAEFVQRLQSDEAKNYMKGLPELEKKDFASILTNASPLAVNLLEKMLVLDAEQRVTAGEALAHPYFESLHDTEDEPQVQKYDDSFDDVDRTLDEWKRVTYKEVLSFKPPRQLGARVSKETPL

[7] = target: T4, Serine/threonine-protein kinase Sgk3 (Homo sapiens) (UniProt Q96BR1); test: Inhibition of human recombinant SGK3 at 15 nM in presence of ATP by radiometric assay relative to control
T4 sequence (whole entry): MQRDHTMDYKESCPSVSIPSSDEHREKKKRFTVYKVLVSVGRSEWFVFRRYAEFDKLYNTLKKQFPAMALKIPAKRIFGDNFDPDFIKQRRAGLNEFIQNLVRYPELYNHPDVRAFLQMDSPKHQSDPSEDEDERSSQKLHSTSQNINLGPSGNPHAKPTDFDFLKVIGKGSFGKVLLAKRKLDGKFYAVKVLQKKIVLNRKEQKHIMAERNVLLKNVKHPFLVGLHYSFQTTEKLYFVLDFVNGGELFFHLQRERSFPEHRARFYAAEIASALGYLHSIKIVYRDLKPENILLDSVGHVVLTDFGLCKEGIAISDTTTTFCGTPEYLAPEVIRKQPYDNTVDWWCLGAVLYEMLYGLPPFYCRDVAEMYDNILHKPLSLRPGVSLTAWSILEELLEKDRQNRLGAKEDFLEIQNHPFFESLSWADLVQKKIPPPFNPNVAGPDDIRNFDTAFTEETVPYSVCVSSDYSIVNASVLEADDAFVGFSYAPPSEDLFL

[8] = target: RAC-beta serine/threonine-protein kinase (Homo sapiens) (UniProt P31751); test: Inhibition of human recombinant AKT2 at 500 nM related to control ULK1
Chain of RAC-beta serine/threonine-protein kinase (Homo sapiens) (P31751 whole entry): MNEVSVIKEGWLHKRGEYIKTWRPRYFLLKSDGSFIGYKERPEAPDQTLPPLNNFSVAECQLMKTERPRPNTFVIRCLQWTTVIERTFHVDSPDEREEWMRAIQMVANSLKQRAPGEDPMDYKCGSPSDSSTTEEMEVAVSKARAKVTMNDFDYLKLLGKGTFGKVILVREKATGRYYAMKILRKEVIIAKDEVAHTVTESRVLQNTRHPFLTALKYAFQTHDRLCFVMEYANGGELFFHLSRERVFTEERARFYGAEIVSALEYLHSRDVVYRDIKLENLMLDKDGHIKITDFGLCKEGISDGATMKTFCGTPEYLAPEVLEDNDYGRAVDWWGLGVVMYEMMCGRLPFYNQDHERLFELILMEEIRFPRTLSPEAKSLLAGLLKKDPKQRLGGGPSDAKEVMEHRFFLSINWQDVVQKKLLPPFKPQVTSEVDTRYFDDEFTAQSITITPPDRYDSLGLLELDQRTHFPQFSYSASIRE

[9] = target: Serine/threonine-protein kinase VRK2 (Homo sapiens) (UniProt Q86Y07); test: Inhibition of human recombinant VRK2 at 500 nM in presence of ATP by radiometric assay relative to control
Chain of Serine/threonine-protein kinase VRK2 (Homo sapiens) (Q86Y07 whole entry): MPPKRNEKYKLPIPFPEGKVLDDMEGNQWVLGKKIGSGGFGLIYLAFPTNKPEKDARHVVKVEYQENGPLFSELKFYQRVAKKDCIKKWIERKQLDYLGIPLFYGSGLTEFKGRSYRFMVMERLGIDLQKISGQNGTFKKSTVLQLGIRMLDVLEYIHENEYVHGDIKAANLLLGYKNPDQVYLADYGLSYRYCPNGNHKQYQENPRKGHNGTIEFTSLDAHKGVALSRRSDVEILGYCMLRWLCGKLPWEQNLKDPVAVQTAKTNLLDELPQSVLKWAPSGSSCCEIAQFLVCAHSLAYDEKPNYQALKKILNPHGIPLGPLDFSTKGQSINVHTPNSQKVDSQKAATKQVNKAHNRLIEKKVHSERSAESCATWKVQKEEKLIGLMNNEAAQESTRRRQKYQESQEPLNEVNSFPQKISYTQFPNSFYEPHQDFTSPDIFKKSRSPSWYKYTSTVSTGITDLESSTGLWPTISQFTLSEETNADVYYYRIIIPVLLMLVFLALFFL

Structure (SMILES): O=C(N[C@@H](C1CC1)C(F)(F)F)c1cc(-c2cnn3cc(-c4ccc(F)cc4)cnc23)cs1
- fold change (FC) [1]: 0
- fold change (FC) [2]: 0.01
- inhibition [3]: 0%
- inhibition [4]: 12%
- inhibition [5]: 0%

Structure (SMILES): CC(C)[C@H](NC(=O)c1cc(-c2cnn3cc(-c4ccc(OCCN5CCCCC5)cc4)cnc23)cs1)C(F)(F)F
- inhibition [6]: 5%
- inhibition [7]: 4%

Structure (SMILES): CNC(=O)c1ccccc1Oc1nc(Nc2cc(OC)c(OC)c(OC)c2)ncc1Br
- fold change (FC) [8]: 0.09
- inhibition [9]: 23%
